Ends that are not written are not given here.
Key:
Assay type in all cases: cell-based
hFPR2 = biological target: T1, hFPR2 (Homo sapiens, UniProt P25090); test: FLIPR Ca2+ assay, HEK293T cells transfected with hFPR2 and Gα16; conditions: 1% DMSO
T1 sequence (P25090 1-351): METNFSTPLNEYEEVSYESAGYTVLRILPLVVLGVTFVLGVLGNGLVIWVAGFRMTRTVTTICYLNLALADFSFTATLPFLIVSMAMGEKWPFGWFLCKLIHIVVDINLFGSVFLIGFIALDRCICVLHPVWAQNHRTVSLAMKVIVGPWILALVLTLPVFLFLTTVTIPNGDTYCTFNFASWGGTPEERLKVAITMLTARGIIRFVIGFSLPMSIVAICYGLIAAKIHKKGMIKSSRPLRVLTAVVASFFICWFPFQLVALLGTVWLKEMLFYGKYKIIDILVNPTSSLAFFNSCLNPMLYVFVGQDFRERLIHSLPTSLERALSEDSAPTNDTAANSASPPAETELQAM

mFpr1 [1] = biological target: T2, mFpr1 (Mus musculus, UniProt P33766); test: FLIPR Ca2+ assay, HEK293T cells transfected with mFpr1 and Gα16
T2 sequence (P33766 1-364): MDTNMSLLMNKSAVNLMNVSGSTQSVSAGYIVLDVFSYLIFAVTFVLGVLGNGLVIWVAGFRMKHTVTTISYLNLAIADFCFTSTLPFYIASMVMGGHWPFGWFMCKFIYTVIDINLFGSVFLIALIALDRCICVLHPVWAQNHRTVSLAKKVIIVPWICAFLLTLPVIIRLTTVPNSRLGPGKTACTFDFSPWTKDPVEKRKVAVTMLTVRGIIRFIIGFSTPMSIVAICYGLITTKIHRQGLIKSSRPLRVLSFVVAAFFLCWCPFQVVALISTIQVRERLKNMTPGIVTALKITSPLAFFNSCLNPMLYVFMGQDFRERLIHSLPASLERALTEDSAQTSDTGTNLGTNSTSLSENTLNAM

mFpr2 [2] = biological target: T3, mFpr2 (Mus musculus, UniProt O88536); test: FLIPR Ca2+ assay, HEK293T cells transfected with mFpr2 and Gα16
T3 sequence (O88536 1-351): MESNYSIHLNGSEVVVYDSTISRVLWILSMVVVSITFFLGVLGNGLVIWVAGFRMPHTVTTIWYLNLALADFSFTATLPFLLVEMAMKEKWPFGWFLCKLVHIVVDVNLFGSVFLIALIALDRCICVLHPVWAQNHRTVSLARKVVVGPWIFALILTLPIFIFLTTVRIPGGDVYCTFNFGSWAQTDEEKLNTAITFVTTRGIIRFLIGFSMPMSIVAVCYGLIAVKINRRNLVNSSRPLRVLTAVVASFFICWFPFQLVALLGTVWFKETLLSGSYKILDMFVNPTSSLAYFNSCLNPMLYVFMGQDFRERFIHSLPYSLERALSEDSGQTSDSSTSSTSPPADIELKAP

mFpr-rs1 = biological target: T4, mFpr-rs1 (Mus musculus, UniProt O08790); test: FLIPR Ca2+ assay, HEK293T cells transfected with mFpr-rs1 and Gα16
T4 sequence (O08790 1-351): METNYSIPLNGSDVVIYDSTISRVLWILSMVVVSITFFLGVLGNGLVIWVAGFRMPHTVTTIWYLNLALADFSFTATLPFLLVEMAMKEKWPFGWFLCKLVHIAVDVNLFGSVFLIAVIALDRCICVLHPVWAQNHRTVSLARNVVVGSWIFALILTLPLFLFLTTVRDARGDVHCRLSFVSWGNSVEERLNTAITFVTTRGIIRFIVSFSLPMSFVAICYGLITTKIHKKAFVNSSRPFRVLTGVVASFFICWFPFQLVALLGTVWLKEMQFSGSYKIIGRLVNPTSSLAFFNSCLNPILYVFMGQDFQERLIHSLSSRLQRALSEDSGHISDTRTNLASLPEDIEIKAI

mock-transfected cells = test: FLIPR Ca2+ assay, mock-transfected negative control; conditions: mock-transfected negative controls; different kinetics
How it was run: (§1)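 HEK293T PEAKrapid cells seeded on poly-D-lysine, transfected 24 h later (jetPEI) with receptor plus Gα16 in equal amounts, or empty vector for mock. After 48 h, loaded with 2 μM Fluo-4 AM and 50 μM probenecid for 2 h at room temperature in C1 buffer (HEPES, pH 7.2), then rinsed three times. About 50,000 cells per well on FLIPR; ligands in C1. Response is ΔF/F0 (peak over baseline), fitted with a variable-slope sigmoid.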

[3] = test system: human receptors (hFPR1, hFPR2, hFPR3); test: FLIPR Ca2+ assay, human receptors
How it was run: as §1

mFpr1 [4] = biological target: T2, mFpr1; test: Single-cell resolution Ca2+ imaging, mFpr1; conditions: 9 μM fMLF; single-cell Fura-2 Ca2+ imaging
How it was run: (§2)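 Single-cell Ca2+ imaging on a Pathway Bioimager. HEK293T PEAKrapid cells cotransfected with receptor, Gα16 and EGFP plasmid (1/10) and loaded with Fura-2/AM. […] C1 buffer application served as mechanical control, with buffer-responding cells excluded; 30 μM ATP checked viability. Mock-transfected cells were the negative control, and responding cells were counted.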

mFpr2 [5] = biological target: T3, mFpr2; test: Single-cell resolution Ca2+ imaging, mFpr2; conditions: 9 μM fMLF; single-cell Fura-2 Ca2+ imaging
How it was run: as §2

[6] = test system: all other family members (hFPR3, vomeronasal Fprs); test: Single-cell resolution Ca2+ imaging, all other Fpr family members; conditions: 9 μM fMLF; single-cell Fura-2 Ca2+ imaging
How it was run: as §2

C[S+](C)[O-] [DMSO, dimethyl sulfoxide]
receptor activation (in words) (hFPR2): susceptible | saturation reached at (mFpr1 [1]; DMSO concentration, FLIPR Ca2+): ~3% | threshold of activation (mFpr1 [1]; DMSO concentration, FLIPR Ca2+): ~0.1% | saturation reached at (mFpr2 [2]; DMSO concentration): ~3% | threshold of activation (mFpr2 [2]; DMSO concentration): ~0.1% | receptor activation (in words) (mFpr-rs1): but not mFpr-rs1 | concentrations giving unspecific DMSO-dependent signals (mock-transfected cells): > 2%

Ac2-26: classical Fpr agonist purchased from Tocris (Ac-AMVSEFLKQAWFIENEEQEYVQTVK; UniProt P04083 2-26, looked up, fragment)
Ca2+ response (in words) [3]: robust Ca^2+ elevations

H-RIHIGPGRALYTT-OH [V3gp120 HIV (BK-130)]
EC50 (mFpr1 [1]): 4.5 µM | activation threshold (mFpr1 [1]; FLIPR Ca2+): ~1 µM | subtype selectivity (in words) (mFpr1 [1]; mFpr1 versus mFpr2, FLIPR Ca2+): strongly preferential activators of mFpr1 | concentrations at which only a weak activation was seen (mFpr2 [2]; weak activation): ≥ 30 µM

N-formylmethionine-leucine-phenylalanine [fMLF]
activation by fMLF (in words) (mFpr1 [4]): could be activated | activation by fMLF (in words) (mFpr2 [5]): could be activated | activation by fMLF (in words) [6]: did not respond

— publication PMC3460462 (The Journal of Biological Chemistry, 2012)
